Most compounds without a hit are left out; they make up all but 1% or so of the library.
IMP-1 inhibitor = inhibitors of Pseudomonas aeruginosa IMP-1 metallo-beta-lactamase. purified IMP-1, nitrocefin hydrolysis, epi-absorbance fluorescence. inhibition, % at 5.6 µM. 290,000 compounds, 0.45% hits. AID 1556;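 active = inhibition above the mean plus 3 SD of all compounds in the same screening run, cut at about 4.5% in these data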
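Assay system: purified IMP-1; Quantity: IMP-1 0.2 nM before substrate addition; Medium: HEPES buffer pH 7.1 with ZnSO4 and Brij 35; Incubation: 15 min enzyme–compound preincubation, then 25 min nitrocefin reaction, 25 °C; Signal: fluorescence quenching readout, ex 480/em 530 nm; Controls: DMSO with and without IMP-1; Repeats: singlicate testing.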
PvdQ acylase = P. aeruginosa PvdQ acylase inhibition; purified PvdQ acylase, fluorescence plate reader; inhibition, % at 10 µM; 340,000 compounds, 0.063% hits; AID 488965; in the data active = inhibition above about 30%, passing the limit was not always enough
RAD54 branch = blocks human RAD54 Holliday junction branch migration. inhibition, % at 10.4 µM. 360,000 compounds, 0.14% hits. FAM/BHQ fluorescence;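 active = mean normalized replicate activity at least 40 and at least half of replicates scoring 40 or more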;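 note: inhibitors cause a drop in the FAM fluorescence signal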
VIM-2 inh = blocks Pseudomonas aeruginosa VIM-2 metallo-beta-lactamase | inhibition, % at 5.6 µM | 290,000 compounds, 0.89% hits | purified VIM-2, nitrocefin hydrolysis, epi-absorbance fluorescence;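 active = inhibition above the mean of all tested compounds plus 3 SD, cutoff set per screening run, cut at about 7.5% in these data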;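 note: red hydrolysis product quenches plate fluorescence so inhibitors raise well fluorescence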
DNA FID counter = fluorescent intercalator displacement, NS3 helicase counter-screen. DNA fluorescent intercalator displacement, fluorescence. inhibition, % at 7.9 µM. 290,000 compounds, 0.17% hits; in the data active = inhibition above about 37%;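 note: higher means more ethidium bromide displaced from hairpin DNA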
A number is an active result.

How did COc1cccc(C(=O)NC(=S)Nc2ccc(N3CCCC3)cc2)c1 do in these assays?
IMP-1 inhibitor: inactive; PvdQ acylase: inactive; RAD54 branch: inactive; VIM-2 inh: inactive; DNA FID counter: inactive

Results for C[C@@H]1CCCCO[C@@H](CN(C)S(=O)(=O)c2cccs2)[C@@H](C)CN([C@@H](C)CO)C(=O)c2cc(NC(=O)c3ccncc3)ccc2O1 ?
RAD54 branch: inactive

How did C=CCOC(=O)c1ccc(-n2cnc(C)n2)nc1 do in these assays?
IMP-1 inhibitor: inactive; PvdQ acylase: 70.7; VIM-2 inh: inactive; DNA FID counter: inactive

How did COc1ccccc1S(=O)(=O)N[C@@H]1CC[C@@H](CCn2cc(C3CC3)nn2)O[C@H]1CO do in these assays?
RAD54 branch: inactive

What do the screens show for `O=C1CSC(=S)N1c1cccc(O)c1`?
IMP-1 inhibitor: inactive; PvdQ acylase: inactive; RAD54 branch: inactive; VIM-2 inh: inactive; DNA FID counter: inactive

Results for CC(C)OC(=O)c1cccc2c1C(=O)c1ccccc1-2 ?
IMP-1 inhibitor: inactive; PvdQ acylase: inactive; RAD54 branch: inactive; VIM-2 inh: 10; DNA FID counter: inactive

How did CCOc1ccc(N(C)c2ccc(/C=C3/SC(=S)NC3=O)cc2)cc1 do in these assays?
IMP-1 inhibitor: 6.5; PvdQ acylase: inactive; RAD54 branch: inactive; VIM-2 inh: inactive; DNA FID counter: inactive

Results for CCC(C)Sc1cc(C)c(C#N)c2nc3ccccc3n12 (stereo not given) ?
IMP-1 inhibitor: inactive; PvdQ acylase: inactive; RAD54 branch: inactive; VIM-2 inh: 10; DNA FID counter: inactive

What do the screens show for `Nc1nc(-c2cccs2)c(-c2cccs2)s1`?
IMP-1 inhibitor: 16.1; PvdQ acylase: inactive; RAD54 branch: inactive; VIM-2 inh: inactive; DNA FID counter: inactive

What do the screens show for `O=C1S/C(=C\C=C\c2ccco2)C(=O)N1c1ccc(O)cc1`?
IMP-1 inhibitor: 7.2; PvdQ acylase: inactive; VIM-2 inh: inactive; DNA FID counter: inactive

Results for CC[n+]1c(/C=C/N(C)c2ccccc2)n(-c2ccccc2)c2ccc(-c3nc4ccccc4s3)cc21 ?
IMP-1 inhibitor: inactive; PvdQ acylase: inactive; RAD54 branch: inactive; VIM-2 inh: inactive; DNA FID counter: 41

What do the screens show for `O=C(COc1ccc(S(=O)(=O)N2CCOCC2)cc1Cl)NCc1ccco1`?
IMP-1 inhibitor: 5.4; PvdQ acylase: inactive; RAD54 branch: inactive; VIM-2 inh: inactive; DNA FID counter: inactive

What do the screens show for `Cc1cccc(OCC(O)Cn2c(=N)n(CCN3CCCCC3)c3ccccc32)c1` (stereo not given)?
IMP-1 inhibitor: inactive; PvdQ acylase: inactive; RAD54 branch: inactive; VIM-2 inh: inactive; DNA FID counter: 39

How did CN(c1ncnc(N)c1[N+](=O)[O-])C1CCCCC1 do in these assays?
IMP-1 inhibitor: inactive; PvdQ acylase: 37.9; RAD54 branch: inactive; VIM-2 inh: inactive; DNA FID counter: inactive

What do the screens show for `c1ccc2c(Nc3ccc4c(c3)OCCO4)c3c(nc2c1)CCC3`?
IMP-1 inhibitor: inactive; PvdQ acylase: inactive; VIM-2 inh: 8.2; DNA FID counter: inactive

Results for Cc1cc(C(C)C)n2c(nc3ccccc32)c1C#N ?
IMP-1 inhibitor: inactive; VIM-2 inh: inactive; DNA FID counter: inactive

Results for CCN(CCCNC(=O)c1cc2c(-c3cccc(OC)c3)nn(C)c2s1)Cc1ccccc1 ?
IMP-1 inhibitor: inactive; PvdQ acylase: inactive; RAD54 branch: inactive; VIM-2 inh: inactive; DNA FID counter: inactive

How did O=C(Nc1cc2c3c(c1)C1CCCC1CN3CC1CCCC21)c1ccccc1 (stereo not given) do in these assays?
IMP-1 inhibitor: inactive; PvdQ acylase: inactive; RAD54 branch: 50; VIM-2 inh: inactive; DNA FID counter: inactive

What do the screens show for `COC(=O)c1ccc(=O)c2nc3/c(=C/O)c(O)cc(=O)c3[nH]c12`?
IMP-1 inhibitor: inactive; PvdQ acylase: inactive; RAD54 branch: inactive; VIM-2 inh: 17.6; DNA FID counter: inactive

What do the screens show for `NC(=O)C1CCN(C(=O)COc2ccc3c(c2)oc(=O)c2ccccc23)CC1`?
IMP-1 inhibitor: inactive; PvdQ acylase: inactive; RAD54 branch: inactive; VIM-2 inh: 12; DNA FID counter: inactive

Results for O=C(C[C@@H]1C=C[C@@H](NC(=O)Nc2ccc3c(c2)OCO3)[C@@H](CO)O1)NCc1ccc2c(c1)OCO2 ?
RAD54 branch: inactive

Results for CCOC(=O)c1c(-c2ccccc2)oc2ccc(OCC(O)CN(C)C)cc12 (stereo not given) ?
IMP-1 inhibitor: inactive; PvdQ acylase: inactive; RAD54 branch: inactive; VIM-2 inh: 8.9; DNA FID counter: inactive

Screening results (PubChem)
